Source: ChEMBL document CHEMBL1131381, “Design and synthesis of potent, selective inhibitors of endothelin-converting enzyme” (J Med Chem, 1998)
pIC50: −log10 of the molar value.

How the values were obtained:
[1] = biological target: Neprilysin (Homo sapiens, UniProt P08473); experiment: Inhibitory activity against neutral endopeptidase (NEP).
[2] = biological target: T1, Endothelin-converting enzyme 1 (Homo sapiens, UniProt P42892); experiment: Inhibitory activity was assessed on CHO cells expressing recombinant human Endothelin-converting enzyme 1 (ECE-1).; format: cell-based
T1 sequence (P42892 whole entry): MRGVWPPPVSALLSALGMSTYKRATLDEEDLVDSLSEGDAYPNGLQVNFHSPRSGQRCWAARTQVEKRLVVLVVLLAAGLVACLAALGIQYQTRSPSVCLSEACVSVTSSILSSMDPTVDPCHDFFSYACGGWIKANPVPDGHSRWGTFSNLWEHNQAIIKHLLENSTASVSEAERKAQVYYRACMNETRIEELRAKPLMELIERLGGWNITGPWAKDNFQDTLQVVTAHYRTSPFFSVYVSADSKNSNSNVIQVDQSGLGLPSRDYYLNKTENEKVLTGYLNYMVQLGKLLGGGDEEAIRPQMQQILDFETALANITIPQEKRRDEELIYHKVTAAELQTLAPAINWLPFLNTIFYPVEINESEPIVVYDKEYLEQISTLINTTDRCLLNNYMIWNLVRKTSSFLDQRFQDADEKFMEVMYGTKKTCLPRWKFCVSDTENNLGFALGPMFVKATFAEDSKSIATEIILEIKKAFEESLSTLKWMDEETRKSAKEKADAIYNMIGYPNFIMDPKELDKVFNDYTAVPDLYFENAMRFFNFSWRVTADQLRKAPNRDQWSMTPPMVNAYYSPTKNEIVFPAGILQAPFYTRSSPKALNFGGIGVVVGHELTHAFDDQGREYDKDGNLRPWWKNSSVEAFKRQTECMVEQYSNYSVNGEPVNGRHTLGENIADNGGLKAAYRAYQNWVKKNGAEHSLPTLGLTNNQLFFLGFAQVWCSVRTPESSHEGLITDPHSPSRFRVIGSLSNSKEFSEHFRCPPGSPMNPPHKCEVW
How it was run: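 Membrane preparation (10 µg protein) from CHO cells expressing human ECE-1 was preincubated with compound for 20 min at room temperature in 50 mM Tes pH 7.0 with 0.005% Triton X-100. Human big ET-1 was added to a final 0.2 µM for 2 h at 37 °C. ET-1 formed was measured by [¹²⁵I]ET-1 radioimmunoassay.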

[3] = Ratio of inhibitory activities against endothelin converting enzyme-1(ECE-1) and neutral endopeptidase (NEP).
[4] = biological target: T2, Endothelin-converting enzyme 1 (Homo sapiens) (UniProt P42892); experiment: Inhibitory activity (1 uM) was assessed on CHO cells expressing in recombinant human Endothelin-converting enzyme 1 (ECE-1); format: cell-based
T2 sequence (whole entry): T1 sequence (P42892 whole entry)

[5] = biological target: T3, Neprilysin (Rattus norvegicus) (UniProt P07861); experiment: Inhibitory activity (10 uM) against rat neutral endopeptidase (NEP)
T3 sequence (whole entry): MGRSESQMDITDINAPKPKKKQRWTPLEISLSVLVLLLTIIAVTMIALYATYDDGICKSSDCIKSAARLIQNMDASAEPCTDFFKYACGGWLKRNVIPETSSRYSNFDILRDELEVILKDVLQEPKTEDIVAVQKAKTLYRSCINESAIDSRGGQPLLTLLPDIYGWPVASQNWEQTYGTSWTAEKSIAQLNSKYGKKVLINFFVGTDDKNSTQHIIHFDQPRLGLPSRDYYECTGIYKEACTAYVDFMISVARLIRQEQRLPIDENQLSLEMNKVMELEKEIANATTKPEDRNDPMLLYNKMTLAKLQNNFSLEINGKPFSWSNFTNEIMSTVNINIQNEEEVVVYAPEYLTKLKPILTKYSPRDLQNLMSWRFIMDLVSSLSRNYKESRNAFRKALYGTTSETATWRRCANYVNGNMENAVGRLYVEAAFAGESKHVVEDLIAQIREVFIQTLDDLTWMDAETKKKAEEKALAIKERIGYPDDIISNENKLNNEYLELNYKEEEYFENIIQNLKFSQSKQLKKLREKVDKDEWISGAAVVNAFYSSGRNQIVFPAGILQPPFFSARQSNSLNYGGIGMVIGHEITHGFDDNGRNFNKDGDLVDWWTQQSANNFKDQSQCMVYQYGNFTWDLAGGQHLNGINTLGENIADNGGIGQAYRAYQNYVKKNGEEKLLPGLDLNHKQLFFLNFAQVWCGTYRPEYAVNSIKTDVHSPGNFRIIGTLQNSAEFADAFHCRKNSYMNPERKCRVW

[6] = biological target: T2, Endothelin-converting enzyme 1 (Homo sapiens); experiment: Inhibitory activity (1 uM) was assessed on CHO cells expressing in recombinant human Endothelin-converting enzyme 1 (ECE-1)

Sequence of Neprilysin (P08473 whole entry): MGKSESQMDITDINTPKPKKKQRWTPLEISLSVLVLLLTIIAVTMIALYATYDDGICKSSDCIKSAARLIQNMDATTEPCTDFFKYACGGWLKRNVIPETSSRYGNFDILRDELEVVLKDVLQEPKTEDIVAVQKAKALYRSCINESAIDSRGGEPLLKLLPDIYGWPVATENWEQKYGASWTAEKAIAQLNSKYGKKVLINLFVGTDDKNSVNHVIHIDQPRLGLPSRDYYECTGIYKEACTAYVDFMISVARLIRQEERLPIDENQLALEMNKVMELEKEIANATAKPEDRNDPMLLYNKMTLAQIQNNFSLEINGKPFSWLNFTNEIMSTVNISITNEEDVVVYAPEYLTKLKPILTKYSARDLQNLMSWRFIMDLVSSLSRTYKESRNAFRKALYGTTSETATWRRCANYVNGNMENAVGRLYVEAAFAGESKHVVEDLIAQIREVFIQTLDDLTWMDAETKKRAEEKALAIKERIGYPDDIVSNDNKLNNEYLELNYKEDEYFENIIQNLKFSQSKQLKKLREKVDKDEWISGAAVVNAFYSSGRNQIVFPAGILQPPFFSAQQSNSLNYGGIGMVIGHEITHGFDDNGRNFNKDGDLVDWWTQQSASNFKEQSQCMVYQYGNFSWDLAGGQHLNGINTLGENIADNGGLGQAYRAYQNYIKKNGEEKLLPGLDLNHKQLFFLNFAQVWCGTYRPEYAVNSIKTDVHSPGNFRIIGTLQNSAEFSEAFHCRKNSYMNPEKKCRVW

pIC50 [1] | pIC50 [2] | Selectivity [3] | inhibition [4] [%] | inhibition [5] [%] | inhibition [6] [%] | Compound
6.14 | 7.09 | 9 |  |  |  | O=C(O)CN1C(=O)[C@@H](NC(=O)[C@H](CC#Cc2ccc(F)cc2F)NCP(=O)(O)O)CCc2ccccc21
5.21 | 7.47 | 182 |  |  |  | O=C(NCCc1cccc2ccccc12)[C@H](CC#Cc1ccc(F)cc1F)NCP(=O)(O)O
 | 6.92 |  |  |  |  | CC(C)C[C@H](NC(=O)[C@H](CC#Cc1ccccc1F)NCP(=O)(O)O)C(=O)O
5.01 | 6.95 | 87 |  |  |  | O=C(NCCc1c[nH]c2ccccc12)[C@H](CC#Cc1ccc(F)cc1F)NCP(=O)(O)O
5.15 | 7.28 | 132 |  |  |  | O=C(NCCc1ccc2ccccc2c1)[C@H](CC#Cc1ccc(F)cc1F)NCP(=O)(O)O
4.26 | 6.60 | 220 |  |  |  | O=C(NCc1ccccc1)[C@H](CC#Cc1ccccc1F)NCP(=O)(O)O
4.40 | 6.96 | 364 |  |  |  | O=C(NCCc1ccc(Br)cc1)[C@H](CC#Cc1ccccc1F)NCP(=O)(O)O
 |  |  | 8 |  |  | O=C(NCCc1ccc(-c2ccccc2)cc1)[C@H](CCCc1ccccc1F)NCP(=O)(O)O
5.00 | 7.12 | 132 |  |  |  | O=C(NCCc1c[nH]c2ccccc12)[C@H](CC#Cc1ccccc1F)NCP(=O)(O)O
5.89 | 7.60 | 52 |  |  |  | O=C(O)[C@H](Cc1ccc2ccccc2c1)NC(=O)[C@H](CC#Cc1ccccc1F)NCP(=O)(O)O
5.19 | 7.48 | 197 |  |  |  | O=C(NCCc1ccc(-c2ccccc2)cc1)[C@H](CC#Cc1ccccc1F)NCP(=O)(O)O
4.97 | 6.89 | 82 |  |  |  | O=C(NCCc1cccc2ccccc12)[C@H](CC#Cc1ccccc1F)NCP(=O)(O)O
6.07 | 7.37 | 20 |  |  |  | O=C(NCCc1ccc(Br)cc1)[C@H](CC#Cc1ccc(F)cc1F)NCP(=O)(O)O
5.24 | 8.10 | 725 |  |  |  | CC(C)C[C@H](NC(=O)[C@H](CC#Cc1ccc(F)cc1F)NCP(=O)(O)O)C(=O)N[C@@H](C)C(=O)O
 |  |  | 0 |  |  | O=C(NCCCCc1ccccc1)[C@H](CC#Cc1ccccc1F)NCP(=O)(O)O
5.00 | 6.51 | 32 |  |  |  | O=C(NCCc1ccccn1)[C@H](CC#Cc1ccc(F)cc1F)NCP(=O)(O)O
6.02 | 6.29 | 1.9 |  |  |  | CC(C)C[C@H](NC(=O)[C@H](CC#Cc1ccccc1)NCP(=O)(O)O)C(=O)O
4.59 | 6.77 | 153 |  |  |  | O=C(O)[C@H](CC#Cc1ccc(F)cc1F)NCP(=O)(O)O
4.64 | 6.85 | 164 |  |  |  | CC(C)CCNC(=O)[C@H](CC#Cc1ccc(F)cc1F)NCP(=O)(O)O
 | 6.96 |  |  |  |  | O=C(NCCc1ccccc1)[C@H](CC#Cc1ccc(F)cc1F)NCP(=O)(O)O
5.17 | 7.29 | 131 |  |  |  | CC(C)C[C@H](NC(=O)[C@H](CC#Cc1ccc(F)cc1F)NCP(=O)(O)O)C(=O)O

pIC50 [1] | pIC50 [2] | Selectivity [3] | inhibition [4] [%] | inhibition [5] [%] | inhibition [6] [%] | Compound
5.39 | 6.64 | 18 |  |  |  | CSCC[C@H](NC(=O)[C@H](CC#Cc1ccccc1F)NCP(=O)(O)O)C(=O)O
6.60 | 7.89 | 19 |  |  |  | O=C(O)[C@H](Cc1ccc(-c2ccccc2)cc1)NC(=O)[C@H](CC#Cc1ccccc1F)NCP(=O)(O)O
 |  |  |  | 12 | 0 | COc1ccccc1C#CC[C@H](NCP(=O)(O)O)C(=O)N[C@@H](CC(C)C)C(=O)O
 |  |  | 45 |  |  | Cc1ccc(C#CC[C@H](NCP(=O)(O)O)c2nn[nH]n2)cc1
5.60 | 7.55 | 89 |  |  |  | O=C(NCCc1ccc(-c2ccccc2)cc1)[C@H](CC#Cc1ccc(F)cc1F)NCP(=O)(O)O
 |  |  | 0 |  |  | COc1ccccc1C#CC[C@H](NCP(=O)(O)O)c1nn[nH]n1
5.68 | 7.85 | 148 |  |  |  | O=C(O)[C@H](CC1CCCCC1)NC(=O)[C@H](CC#Cc1ccc(F)cc1F)NCP(=O)(O)O
 | 6.82 |  |  |  |  | O=C(NCCCc1ccccc1)[C@H](CC#Cc1ccc(F)cc1F)NCP(=O)(O)O
4.96 | 6.62 | 46 |  |  |  | O=C(O)[C@H](CC#Cc1ccccc1F)NCP(=O)(O)O
5.20 | 7.55 | 225 |  |  |  | O=C(O)[C@H](CC#Cc1ccccc1F)NC(=O)[C@H](CC#Cc1ccccc1F)NCP(=O)(O)O
8.30 | 7.77 | 0.29 |  |  |  | O=P(O)(O)C(CCc1cccc2ccccc12)N[C@@H](Cc1ccc(-c2ccccc2)cc1)c1nnn[nH]1 (some centres not stated)
 |  |  | 3 |  |  | CN(CCc1ccccc1)C(=O)[C@H](CC#Cc1ccccc1F)NCP(=O)(O)O
4.72 | 6.64 | 83 |  |  |  | O=C(NCCc1ccccc1)[C@H](CC#Cc1ccccc1F)NCP(=O)(O)O
6.77 | 6.23 | 0.3 |  |  |  | O=P(O)(O)CN[C@@H](CC#Cc1ccccc1)c1nn[nH]n1
 | 5.37 |  |  | 38 |  | CC(C)C[C@H](NC(=O)[C@H](CC#Cc1ccccc1Cl)NCP(=O)(O)O)C(=O)O
7.85 | 6.82 | 0.1 |  |  |  | O=P(O)(O)CN[C@@H](CC#Cc1ccccc1F)c1nnn[nH]1
 | 6.80 |  |  | 21 |  | COc1ccc(CCNC(=O)[C@H](CC#Cc2ccc(F)cc2F)NCP(=O)(O)O)cc1OC
5.92 | 7.25 | 21 |  |  |  | O=C(O)[C@H](Cc1ccccc1)NC(=O)[C@H](CC#Cc1ccccc1F)NCP(=O)(O)O
5.20 | 6.96 | 57 |  |  |  | CC(C)[C@H](NC(=O)[C@H](CC#Cc1ccccc1F)NCP(=O)(O)O)C(=O)O
 | 6.40 |  |  |  |  | CC(C)C[C@H](NC(=O)[C@H](CC#Cc1cccc(F)c1)NCP(=O)(O)O)C(=O)O
